# High-throughput results from PubChem BioAssay.
# HSF-1 act – increases HSF-1 driven luciferase reporter signal | NIH3T3-HGL HSF-1 luciferase reporter, MG132, 8 h; 100% = twice DMSO control signal | activation, % at 9 µM | actives 1.7% (n = 300,000) | AID 504408;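 active means mean replicate activation of at least 50% with a set share of replicates each reaching 50%; inconclusive means only one of those two conditions met; inactive means mean below 50% and too few replicates reaching it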
# Calb FLC – C. albicans growth modulation with fluconazole. C. albicans CaCi-2 + fluconazole, Alamar Blue growth, 48 h. growth inhibition, % (no concentration beside the values). actives 0.57% (n = 300,000). AID 1979;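 active means growth inhibition above about 58% in most replicates, limit read from the data, passing the limit was not always enough; inconclusive means exactly half the replicates above a set limit; inactive means most replicates below a set limit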;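 further: all wells also contain fluconazole at 8 µg/ml as a sub-toxic cotreatment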
# T cruzi inh – blocks replication of Trypanosoma cruzi | T. cruzi beta-gal in NIH3T3, luminescence, 90 h | inhibition, % (test concentration not listed) | actives 1.4% (n = 300,000) | AID 1885;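 active means mean inhibition across valid replicates above about 55%, limit read from the data; inconclusive means mean below that limit but half or more replicates reach it; inactive means mean below it, under half of replicates reach it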;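 further: signal also drops with host cell toxicity which is not excluded here; higher percent means less beta-gal luminescence so fewer parasites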
#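 System: Mouse NIH/3T3 fibroblasts infected with β-gal-expressing T. cruzi Tulahuen C4 | Quantity: NIH/3T3 cells, 5,000 per well | Reagent: 5000 reporter trypomastigotes per well | Dosing: Compound pinned at 50 nL/well, DMSO | Schedule: 3 h host attachment, then at least 90 h co-culture | Detection: GalScreen luminescence, 60 min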
# HSF1 inhib – HSF1 inhibition | NIH3T3-HGL HSE-luciferase, MG132-induced, luminescence 8 h; active compounds read low | activity change, negative = inhibition, % at 7.5 µM (by protocol) | actives 0.77% (n = 300,000) | AID 2098;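 active means more than half of replicate wells show activity change below -50%, luminescence cut by over half; inconclusive means some wells, but at most half, below -50%; inactive means no replicate well below -50%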;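 further: luciferase reports HSF-1 transcriptional activity via heat shock element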
# HIF activator – HIF pathway transcriptional activation; U2OS HRE-luciferase reporter, luminescence; normalized: DMSO 0%, desferrioxamine 100%; activation, % at 7.5 µM (by protocol); actives 0.32% (n = 300,000); AID 1910;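 active means mean activation of at least 10% of the iron chelator positive control signal, with at least half of replicates also reaching 10%; inconclusive means mean and replicate majority disagree about reaching 10%; inactive means mean and most replicates under 10%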
# Numbers stand for hits; . = inactive; ? = inconclusive; / = no result given; ! = a repeat was not active. Sampled rows, rich in hits. Any-hit rate of the full collection: about 4.4%.
SMILES,HSF-1 act,Calb FLC,T cruzi inh,HSF1 inhib,HIF activator
Cc1cccc(/C(N)=N/OC(=O)c2ccco2)c1,.,.,.,.,.
Cc1ccc(NC(=S)c2nc3ccccc3[nH]2)c(C)c1,72,.,.,.,.
O=C(CCl)N1CCCC1c1ccc2c(c1)OCCO2 (stereo not given),.,.,.,-63,.
CCOC(=O)CNC(=S)N(Cc1ccco1)Cc1ccccc1Cl,.,.,.,.,.
CC(=O)NC/C(C)=N\Nc1ccc([N+](=O)[O-])cc1,.,113,.,.,.
COc1ccc(C(=O)/C=C/C(=O)N(CC(=O)NC2CCCCC2)Cc2ccccc2)c(O)c1,170,.,60,.,.
Cc1cc(CSc2ccccc2)ccc1NC(=O)COc1ccccc1C,/,.,.,/,.
CC(=O)c1sc(Nc2nc3ccc(F)cc3s2)nc1C,81.9,.,.,.,.
Cc1ccc(NNC(=O)c2ccno2)cc1C,.,93,.,.,.
CN(CC(=O)NC1CCCc2ccccc21)S(=O)(=O)c1cccs1 (stereo not given),.,.,.,.,.
CCOC(=O)c1sc(N/N=C/c2ccccc2)nc1C,.,.,.,.,.
Cc1cc(OC(C)C(=O)NCC2CCC(C(=O)O)CC2)c2c(C)c(C)c(=O)oc2c1 (stereo not given),.,.,.,.,.
CNC(=S)N(Cc1ccc(Cl)cc1)Cc1cccs1,54,.,.,.,.
Cc1ccccc1OCc1n(CC(=O)OC2CC(C)CCC2C(C)C)c2ccccc2[n+]1C (stereo not given),.,99!,65,.,.
Cc1nc(Cl)c(C(=O)NCc2ccccc2)c(C)c1[N+](=O)[O-],.,.,.,.,.
COc1ccc(C2CC(c3cccs3)=NN2c2nc(-c3ccccc3)cs2)cc1OC (stereo not given),92.8,.,.,.,.
CCOC(=O)Nc1ccc2c(c1)N(C(=O)CCN(C)C)c1ccccc1S2,.,.,85,.,.
COc1ccc(C(CC(=O)Nc2cc(OC)cc(OC)c2)n2cccc2)cc1 (stereo not given),.,.,56,.,.
c1cc(CNc2ccc3c(c2)OCCO3)ccn1,.,.,.,-78,.
Cc1ccn2c(C(=O)N/N=C\c3ccccc3[N+](=O)[O-])c(C)nc2c1,78,.,.,.,.
Cc1ccc(/C=C/C(=O)c2ccccc2)cc1,.,.,.,.,.
COC(=O)[C@@H]1CCCN1Cc1nc(Cc2ccccc2F)no1,.,92.1,.,.,.
CN(Cc1ccccc1)C(=O)COc1ccc(C(C)(C)C)cc1,.,.,.,.,.
CCn1cc(SCC(=O)N2CCOCC2)c2ccccc21,.,.,.,.,.
COc1ccc(N(C=O)C(C(=O)Nc2c(C)cccc2C)c2ccccc2)cc1 (stereo not given),.,.,.,.,.
SMILES,HSF-1 act,Calb FLC,T cruzi inh,HSF1 inhib,HIF activator
CC1(C)CC(=O)c2c(O)cc(OCC(=O)NCCc3ccc(S(N)(=O)=O)cc3)cc2O1,.,.,.,.,.
COC(=O)c1[nH]c2cc(C)ccc2c1NC(=O)CN1CCc2cc(OC)c(OC)cc2C1,.,100,.,.,.
Cc1ccc(C(=O)CC(=O)c2cccc(F)c2)c(O)c1,.,.,.,.,.
O=C(c1ccco1)N1CCCN(Cc2nc(-c3ccc4c(c3)OCO4)no2)CC1,.,.,.,.,.
CCOc1ccc(N=C/C=C/c2ccccc2)c(O)c1,.,.,.,.,.
CCOC(=O)c1c(NC(=O)CN2CCCCC2)sc2c1CCN(C(=O)OCC)C2,.,.,60,.,.
Oc1cc(-c2ccccc2)c2ccccc2c1,157,.,.,.,.
COC(=O)c1sc(N)c(C(=O)OC)c1Cn1ncc(Cl)c(Cl)c1=O,61.3,/,.,.,.
Cc1ccc(C(=O)CC(=O)c2ccccc2C)c(O)c1,.,81,.,.,.
CC(=O)c1cccc(N=Cc2c(O)c3ccccc3oc2=O)c1,106,.,.,.,.
Cn1c(CNc2ccccc2O)nc2ccccc21,80,.,.,.,.
Cc1ccc(C)c(NC(=O)C(=O)NCC2CCCN2S(=O)(=O)c2cccs2)c1 (stereo not given),.,.,.,.,.
COC(CNC(=O)CNC(=S)N(Cc1ccccc1)Cc1cccs1)OC,.,.,.,.,.
CCC(C)(C)C1CCC(=NNc2nc3ccccc3[nH]2)CC1 (stereo not given),.,.,.,.,.
C#CCNC(=O)C1=C[C@H](C)C[C@H](OCc2ccc(CO)cc2)O1,.,.,.,.,.
CC(=O)c1ccc(NC(=O)CSc2nc(C)cc(C)c2C(N)=O)cc1,.,.,.,.,.
COc1ccc(CCn2c(-c3cc([N+](=O)[O-])cc([N+](=O)[O-])c3)nc3nc4ccccc4nc32)cc1,.,?,57,.,.
COc1c(OC(C)=O)ccc(/C=C/c2ccc3ccccc3n2)c1[N+](=O)[O-],65,.,.,.,.
C=CCNc1cc(C)oc(=O)c1C(=O)CCC,.,.,.,-68,.
O=[N+]([O-])c1ccc(CN2CCN(c3ccc(Cl)cc3)CC2)o1,.,.,59,.,.
Cc1nn(-c2cc(N3CCCCC3)ccc2N)c(=O)c2ccccc12,.,.,?,.,.
CNC[C@@H](CC1CCCCC1)NC[C@H](CC(C)C)NCCc1cccc(C(F)(F)F)c1,.,88,.,.,.
Cc1cc(C(C)(C)C)ccc1NC(=O)CC(C)(C)CC(=O)O,.,.,.,.,.
CC(=O)Nc1ccc(N=Cc2c(O)c3ccccc3oc2=O)cc1,63,.,.,.,.
C(=N\Nc1nn[nH]n1)/c1ccccc1,.,.,.,.,.
SMILES,HSF-1 act,Calb FLC,T cruzi inh,HSF1 inhib,HIF activator
Cn1c(/C=C/c2ccccc2[N+](=O)[O-])nc2ccccc2c1=O,.,.,.,.,.
Nc1ccc(NC(=O)c2cccs2)cc1,.,.,.,.,.
Cc1ccccc1NC(=S)N(Cc1ccccc1)Cc1cccs1,.,.,.,.,.
CCc1ccc2c(c1)C1(C(=O)N2)N2CCCC2C(C(=O)c2ccc3ccccc3c2)C12C(=O)Nc1ccccc12 (stereo not given),65,.,.,.,.
COc1ccc(S(=O)(=O)N(CCc2ccccc2)CC(=O)N/N=C/c2ccc3c(c2)OCO3)cc1,.,.,.,.,.
CCc1cccc2c(C=C(C#N)C#N)cn(CC(=O)N3CCCCCC3)c12,.,.,.,.,.
CCOC(=O)c1c(NC(=S)NC)sc2c1CC(C)(C)SC2,.,91.3,.,.,.
COc1ccc(/C=C(\C#N)C(=O)Nc2ccccn2)cc1,75,.,.,.,.
